The source of these data is ChEMBL document CHEMBL4152387, “Discovery of a Potent Grp94 Selective Inhibitor with Anti-Inflammatory Efficacy in a Mouse Model of Ulcerative Colitis” (J Med Chem, 2018).

Data set [1] concerns the target T1, Heat shock protein HSP 90-alpha (Homo sapiens, UniProt P07900). Description: Inhibition of HSP90alpha in human PANC1 cells assessed as akt degradation at 1 to 5 uM after 36 hrs by Western blot analysis. Format: cell-based. Put shortly: (§1)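 Panc-1 cells treated 36 h; total protein lysate with protease/phosphatase inhibitors; equal protein by BCA on SDS-PAGE, PVDF, Western blot for Hsp70 and Akt, β-actin loading control; AT13387 reference.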
On the technique in general: A western blot detects proteins with antibodies after separation by electrophoresis.

In data set [2] the test system is Mus musculus. In words: Anti-inflammatory activity in C57BL/6 mouse model of DSS-induced ulcerative colitis assessed reduction in colon shortening at 10 to 30 mg/kg, ip qd co-administrated with DSS measured on day 7 post dose. The data set is classed as functional, organism-based. Put shortly: (§2)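 Male C57BL/6 mice (20−22 g), n = 8 per group, 3% DSS in drinking water 7 days plus ip qd dosing at 10 or 30 mg/kg; vehicle controls. Sacrificed at day 7, colons collected; colon length measured and H&E-stained colon sections examined.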

Data set [3] relates to Mus musculus. Description: Subacute toxicity in C57BL/6 mouse assessed as body weight loss at 30 to 90 mg/kg, ip qd for 2 weeks measured every other day. The data set is classed as organism-based. Conditions: in vivo, 336 h.
For data set [4], the system named is Mus musculus. In words: Anti-inflammatory activity in ip dosed C57BL/6 mouse model of DSS-induced ulcerative colitis assessed reduction in IL6 levels in colonic tissues co-administrated once daily with DSS measured on day 7 post dose by ELISA. The data set is classed as functional, organism-based. The procedure, abridged:
(§3)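 DSS colitis in male C57BL/6 mice (3% DSS in water, 7 days, ip qd co-dosing, vehicle controls). Serum and colons taken at sacrifice on day 7; colon homogenate supernatants and serum assayed for mouse TNFα and IL-6 by ELISA kits; n = 5 samples per group.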
On the technique in general: ELISA stands for enzyme-linked immunosorbent assay.

Data set [5] relates to Mus musculus. In words: Subacute toxicity in C57BL/6 mouse assessed as effect on kidneys at 30 to 90 mg/kg, ip qd for 2 weeks by hematoxylin and eosin staining analysis. The data set is classed as organism-based. Conditions: in vivo, 336 h.
Data set [6] addresses T2, Endoplasmin (Homo sapiens, UniProt P14625). Description: Inhibition of GRP94 in human PANC1 cells assessed as down-regulation of integrin alphaL levels after 36 hrs by Western blot analysis. The data set is classed as cell-based. The procedure, abridged: (§4)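 Panc-1 cells treated 36 h at indicated concentrations; cell surface protein extracted with a membrane-fractionation kit; Western blot for integrin α2 and αL with β-actin loading control, infrared fluorescent secondary detection.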

The subject of data set [7] is Mus musculus. Description: Subacute toxicity in C57BL/6 mouse assessed as effect on spleen at 30 to 90 mg/kg, ip qd for 2 weeks by hematoxylin and eosin staining analysis. Format: organism-based. Conditions: in vivo, 336 h.
Data set [8] deals with Mus musculus. In words: Anti-inflammatory activity in ip dosed C57BL/6 mouse model of DSS-induced ulcerative colitis assessed reduction in TNFalpha levels in serum co-administrated once daily with DSS measured on day 7 post dose by ELISA. Format: functional, organism-based. The procedure, abridged: as §3
The species named for data set [9] is Canis lupus familiaris. In words: Binding affinity to dog His-tagged biotinylated GRP94 N41 deletion mutant (69 to 337 residues) expressed in Escherichia coli BL21star (DE3) assessed as dissociation constant by biolayer interferometry. Put shortly: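 His-tagged Grp94N biotinylated at one molar ratio in PBS pH 7.4, dialysed overnight, loaded at 400 nM on streptavidin biosensors after 10 min prewetting in PBS, 0.05% BSA, 0.01% Tween-20. Four compound concentrations in this buffer tested; binding recorded at 30 °C by biolayer interferometry.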
(BLI is a label-free optical method that tracks binding on a fibre tip over time.)

In data set [10] the test system is Mus musculus. Description: Anti-inflammatory activity in C57BL/6 mouse model of DSS-induced ulcerative colitis assessed reduction in TLR9 expression in colonic tissues at 10 to 30 mg/kg, ip qd co-administrated with DSS measured on day 7 post dose. Format: functional, organism-based. The procedure, abridged: (§5)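 DSS colitis in male C57BL/6 mice (3% DSS, 7 days, ip qd 10 or 30 mg/kg, vehicle controls); colons flash-frozen at day 7, homogenized in lysis buffer with protease/phosphatase inhibitors. Equal protein by BCA run on SDS-PAGE, PVDF, 1% BSA block, primary antibodies 37 °C 1 h then 4 °C overnight, DyLight 800 secondary, infrared scan; β-actin loading control.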

For data set [11], the species on record is Canis lupus familiaris. In words: Inhibition of FITC-geldanamycin binding to dog GST-tagged GRP94 N41 deletion mutant (69 to 337 residues) expressed in Escherichia coli BL21star (DE3) at 100 uM after 4 hrs by FP assay relative to control.
Data set [12] addresses T2, Endoplasmin. Description: Inhibition of GRP94 in human PANC1 cells assessed as down-regulation of integrin alpha2 levels after 36 hrs by Western blot analysis. Format: cell-based. Put shortly:
as §4

Data set [13] in a line: Ratio of Kd for human His-tagged biotinylated HSP90alpha N-terminal domain (1 to 236 residues) to Kd for dog His-tagged biotinylated GRP94 N41 deletion mutant (69 to 337 residues).
In data set [14] the test system is Mus musculus. Description: Anti-inflammatory activity in C57BL/6 mouse model of DSS-induced ulcerative colitis assessed mortality at 30 mg/kg, ip qd co-administrated with DSS measured on day 7 post dose. Format: functional, organism-based. Put shortly:
(§6)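 Male C57BL/6 mice (20−22 g), randomized, n = 8 per group; 3% DSS (36−50 KD) in drinking water for 7 days, with compound given ip once daily alongside; normal and disease controls received vehicle. Deaths counted at day 7.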

In data set [15] the test system is Mus musculus. In words: Anti-inflammatory activity in C57BL/6 mouse model of DSS-induced ulcerative colitis assessed reduction in p65 expression in colonic tissues at 10 to 30 mg/kg, ip qd co-administrated with DSS measured on day 7 post dose. The data set is classed as functional, organism-based. The procedure, abridged:
as §5

The test system of data set [16] is Mus musculus. In words: Anti-inflammatory activity in C57BL/6 mouse model of DSS-induced ulcerative colitis assessed reduction in colonic tissue damage at 10 to 30 mg/kg, ip qd co-administrated with DSS measured on day 7 post dose. The data set is classed as functional, organism-based. The procedure, abridged: as §2
Data set [17] concerns the target T1, Heat shock protein HSP 90-alpha. In words: Inhibition of HSP90alpha in human PANC1 cells assessed as up-regulation of Hsp70 at 1 to 5 uM after 36 hrs by Western blot analysis. The data set is classed as cell-based. Put shortly: as §1
Data set [18] deals with Mus musculus. In words: Anti-inflammatory activity in C57BL/6 mouse model of DSS-induced ulcerative colitis assessed mortality at 10 mg/kg, ip qd co-administrated with DSS measured on day 7 post dose. Format: functional, organism-based. The procedure, abridged:
as §6

Data set [19] has as its system Mus musculus. Description: Subacute toxicity in C57BL/6 mouse assessed as effect on heart at 30 to 90 mg/kg, ip qd for 2 weeks by hematoxylin and eosin staining analysis. Format: organism-based. Particulars: in vivo, 336 h.
The subject of data set [20] is Mus musculus. In words: Anti-inflammatory activity in C57BL/6 mouse model of DSS-induced ulcerative colitis assessed reduction in body weight loss at 10 to 30 mg/kg, ip qd co-administrated with DSS measured until day 7 post dose. Format: functional, organism-based. Put shortly:
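Male C57BL/6 mice (20−22 g), n = 8 per group, 3% DSS in drinking water for 7 days with ip qd dosing at 10 or 30 mg/kg; vehicle for normal and disease controls. Body weight, stool consistency and rectal bleeding recorded daily; DAI scored from weight loss, stool consistency and stool blood.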

The test system of data set [21] is Mus musculus. Description: Anti-inflammatory activity in ip dosed C57BL/6 mouse model of DSS-induced ulcerative colitis assessed reduction in IL6 levels in serum co-administrated once daily with DSS measured on day 7 post dose by ELISA. The data set is classed as functional, organism-based. The procedure, abridged: as §3
For data set [22], the species on record is Canis lupus familiaris. Description: Binding affinity to dog GST-tagged GRP94 N41 deletion mutant (69 to 337 residues) expressed in Escherichia coli BL21star (DE3) at 40 uM by NMR based CPMG assay.
The subject of data set [23] is Mus musculus. Description: Subacute toxicity in C57BL/6 mouse assessed as effect on lung at 30 to 90 mg/kg, ip qd for 2 weeks by hematoxylin and eosin staining analysis. Particulars: in vivo, 336 h. Format: organism-based.

The source made the active and inactive calls. The calls are words filed in the database; no cut-off is given here.

T2 sequence (P14625 whole entry): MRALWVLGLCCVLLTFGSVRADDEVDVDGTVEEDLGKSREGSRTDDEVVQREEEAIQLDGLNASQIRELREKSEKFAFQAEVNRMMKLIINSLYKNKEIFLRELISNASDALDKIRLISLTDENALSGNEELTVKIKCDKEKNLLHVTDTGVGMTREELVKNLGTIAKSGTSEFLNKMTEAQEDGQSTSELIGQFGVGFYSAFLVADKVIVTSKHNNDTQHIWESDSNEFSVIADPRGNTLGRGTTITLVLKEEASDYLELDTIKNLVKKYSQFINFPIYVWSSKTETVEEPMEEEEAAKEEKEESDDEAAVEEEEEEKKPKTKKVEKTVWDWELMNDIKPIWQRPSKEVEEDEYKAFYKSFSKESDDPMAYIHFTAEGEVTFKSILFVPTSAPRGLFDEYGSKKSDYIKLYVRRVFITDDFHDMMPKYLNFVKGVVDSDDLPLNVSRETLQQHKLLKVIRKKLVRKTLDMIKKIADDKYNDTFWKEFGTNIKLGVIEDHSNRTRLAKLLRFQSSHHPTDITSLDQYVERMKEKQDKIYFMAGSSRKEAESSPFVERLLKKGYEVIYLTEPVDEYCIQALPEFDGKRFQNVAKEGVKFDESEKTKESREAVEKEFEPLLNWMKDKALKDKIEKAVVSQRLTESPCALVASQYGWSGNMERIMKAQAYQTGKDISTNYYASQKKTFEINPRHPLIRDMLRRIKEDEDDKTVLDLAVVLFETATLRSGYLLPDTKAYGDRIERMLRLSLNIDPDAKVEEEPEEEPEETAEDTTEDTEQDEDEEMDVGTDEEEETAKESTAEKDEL

For the compound `CC(C)c1ccc(-c2ccc(N[C@H]3CC[C@H](O)CC3)c(C(N)=O)c2)cc1`, the “inhibition (INH)” value in data set [1] and in data set [17] was “Not Active” each time. Besides, the outcome in the data set with Mus musculus [2], with Mus musculus [16] and with Mus musculus [18] was inactive. For the same compound, the Activity result is “Non-Toxic” with Mus musculus [3]; “Dose-dependent effect” in the data set with Mus musculus [4]; “Non-Toxic” with Mus musculus [5]; “Non-Toxic” in the data set with Mus musculus [7]; “Dose-dependent effect” in the data set with Mus musculus [8]; “Non-Toxic” with Mus musculus [19]. Also, the Activity entry with Mus musculus [21] was “Dose-dependent effect”; in the data set on Mus musculus [23], “Non-Toxic”. Besides, the results for the inhibition result on Endoplasmin [6], in the data set listed under Canis lupus familiaris [11] and on Endoplasmin [12] were “Dose-dependent effect”, 100% and “Dose-dependent effect”, respectively. The K in the data set filed under Canis lupus familiaris [9] amounted to 1.25 ×10⁻² /s. Further, the result with Mus musculus [10], with Mus musculus [14], in the data set on Mus musculus [15], in the data set on Mus musculus [20] and in the data set filed under Canis lupus familiaris [22] was Active. In addition, the Ratio in data set [13] was greater than 1000.
